Source: ChEMBL document CHEMBL4118021, “Studies of TAK1-centered polypharmacology with novel covalent TAK1 inhibitors” (Bioorg Med Chem, 2017)
The source made the active and inactive calls. The rule behind the calls is not given here.

Legend:
[1] = biological target: Aldehyde dehydrogenase family 16 member A1 (Homo sapiens) (UniProt Q8IZ83); test: Binding affinity to ALDH16A1 in human NCI-H358 cells at 1 uM by mass spectrometry based pull down assay; assay type: cell-based
Summary of the method: (§1)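 NCI-H23 or NCI-H358 cells were grown and lysed. Lysates were incubated overnight at 4 °C with 1 μM biotinylated covalent probe or DMSO, then pulled down on streptavidin beads. Proteins were run on polyacrylamide gels and stained with Coomassie. Bands were excised, digested and identified by mass spectrometry.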

[2] = biological target: Actin-related protein 2/3 complex subunit 2 (Homo sapiens) (UniProt O15144); test: Binding affinity to ARPC2 in human NCI-H358 cells at 1 uM by mass spectrometry based pull down assay; assay type: cell-based
[3] = biological target: Cyclin-dependent kinase 5 (Homo sapiens) (UniProt Q00535); test: Binding affinity to CDK5 in human NCI-H358 cells at 1 uM by mass spectrometry based pull down assay; assay type: cell-based
[4] = biological target: Mitogen-activated protein kinase 3 (Homo sapiens) (UniProt P27361); test: Binding affinity to MAPK3 in human NCI-H358 cells at 1 uM by mass spectrometry based pull down assay; assay type: cell-based
NCI-H358 = test: Binding affinity to PSMA7 in human NCI-H358 cells at 1 uM by mass spectrometry based pull down assay; assay type: cell-based
[5] = biological target: ADP-ribose glycohydrolase OARD1 (Homo sapiens) (UniProt Q9Y530); test: Binding affinity to OARD1 in human NCI-H23 cells at 1 uM by mass spectrometry based pull down assay; assay type: cell-based
[6] = biological target: Tyrosine-protein kinase Yes (Homo sapiens) (UniProt P07947); test: Binding affinity to YES1 in human NCI-H358 cells at 1 uM by mass spectrometry based pull down assay; assay type: cell-based
[7] = biological target: T1, 80S Ribosome (Homo sapiens) (UniProt P08865+P42677+P62753+P15880+P23396+P61247+P62701+P22090+P46782+P62081+P62241+P46781+P46783+P62280+P25398+P62277+P62263+P62841+P62244+P62249+P08708+P62269+P39019+P60866+P63220+P62266+P62847+P62851+P62854+P62979+P62857+P62273+P62861+P39023+P36578+P46777+Q02878+P18124+P62424+P62917+P32969+P27635+P62906+P62913+P30050+P26373+P40429+P50914+P61313+P18621+Q07020+Q02543+P84098+P46778+P35268+P62829+P62750+P83731+P61254+P61353+P46776+P46779+P47914+P62888+P62899+P62910+P49207+P42766+P18077+Q9Y3U8+P83881+P61927+P61513+P63173+P62891+P62945+P05388+P05386); test: Binding affinity to RPL26 in human NCI-H23 cells at 1 uM by mass spectrometry based pull down assay; assay type: cell-based
[8] = biological target: Tropomyosin alpha-3 chain (Homo sapiens) (UniProt P06753); test: Binding affinity to TPM3 in human NCI-H23 cells at 1 uM by mass spectrometry based pull down assay; assay type: cell-based
[9] = biological target: Polyadenylate-binding protein 4 (Homo sapiens) (UniProt Q13310); test: Binding affinity to PABPC4 in human NCI-H23 cells at 1 uM by mass spectrometry based pull down assay; assay type: cell-based
[10] = biological target: Nucleoside diphosphate kinase A/B (Homo sapiens) (UniProt P15531+P22392); test: Binding affinity to NME1-NME2 in human NCI-H23 cells at 1 uM by mass spectrometry based pull down assay; assay type: cell-based
[11] = biological target: Small COPII coat GTPase SAR1A (Homo sapiens) (UniProt Q9NR31); test: Binding affinity to SAR1A in human NCI-H23 cells at 1 uM by mass spectrometry based pull down assay; assay type: cell-based
[12] = biological target: ATP-dependent RNA helicase DDX3X (Homo sapiens) (UniProt O00571); test: Binding affinity to DDX3X in human NCI-H358 cells at 1 uM by mass spectrometry based pull down assay; assay type: cell-based
[13] = biological target: T1, 80S Ribosome (Homo sapiens); test: Binding affinity to RPS5 in human NCI-H358 cells at 1 uM by mass spectrometry based pull down assay; assay type: cell-based
[14] = biological target: ATP-citrate synthase (Homo sapiens) (UniProt P53396); test: Binding affinity to ACLY in human NCI-H23 cells at 1 uM by mass spectrometry based pull down assay; assay type: cell-based; summary of the method: as §1
[15] = biological target: Protein NipSnap homolog 1 (Homo sapiens) (UniProt Q9BPW8); test: Binding affinity to NIPSNAP1 in human NCI-H358 cells at 1 uM by mass spectrometry based pull down assay; assay type: cell-based
[16] = biological target: Plakophilin-1 (Homo sapiens) (UniProt Q13835); test: Binding affinity to PKP1 in human NCI-H23 cells at 1 uM by mass spectrometry based pull down assay; assay type: cell-based
[17] = biological target: V-type proton ATPase catalytic subunit A (Homo sapiens) (UniProt P38606); test: Binding affinity to ATP6V1A in human NCI-H358 cells at 1 uM by mass spectrometry based pull down assay; assay type: cell-based
[18] = biological target: Prefoldin subunit 2 (Homo sapiens) (UniProt Q9UHV9); test: Binding affinity to PFDN2 in human NCI-H23 cells at 1 uM by mass spectrometry based pull down assay; assay type: cell-based
[19] = biological target: Phosphoinositide 3-kinase regulatory subunit 4 (Homo sapiens) (UniProt Q99570); test: Binding affinity to PIK3R4 in human NCI-H23 cells at 1 uM by mass spectrometry based pull down assay; assay type: cell-based
[20] = biological target: Vascular endothelial growth factor receptor 1 (Homo sapiens) (UniProt P17948); test: Inhibition of human FLT1 (781 to 1239 residues) expressed in bacterial expression system assessed as enzyme activity at 1 uM by KINOMEScan assay relative to control; set-up: scale not given: the % may be the effect or the level left
Summary of the method: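 In vitro ATP-site competition binding assay across a panel of 456 kinases, with compound tested at 1 and 10 μM.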

[21] = biological target: BMP-2-inducible protein kinase (Homo sapiens) (UniProt Q9NSY1); test: Inhibition of human BIKE (34 to 329 residues) expressed in bacterial expression system assessed as enzyme activity at 1 uM by KINOMEScan assay relative to control; set-up: scale not given: the % may be the effect or the level left
Summary of the method: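 In vitro ATP-site competition binding assay (KinomeScan) across a panel of 456 kinases. Compound was tested at 1 and 10 μM. The read-out is the binding inhibition score relative to control.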

[22] = biological target: Tyrosine-protein kinase Fer (Homo sapiens) (UniProt P16591); test: Inhibition of FER in human SKCO1 cells at 1 uM after 4 hrs using biotin labeled TSVAVKTCKEDLPQELK probe by mass-spectrometric analysis relative to control; assay type: cell-based
[23] = biological target: Mitogen-activated protein kinase kinase kinase 21 (Homo sapiens) (UniProt Q5TCX8); test: Inhibition of MLK4 in human SKCO1 cells at 1 uM after 4 hrs using biotin labeled DLKSSNILLLEK probe by mass-spectrometric analysis relative to control; assay type: cell-based
[24] = biological target: Protein kinase C iota (Homo sapiens) (UniProt P41743); test: Inhibition of PKCi in human SKCO1 cells at 1 uM after 4 hrs using biotin labeled DLKLDNVLLDSEGHIK probe by mass-spectrometric analysis relative to control
Chain of Protein kinase C iota (Homo sapiens) (P41743 whole entry, looked up): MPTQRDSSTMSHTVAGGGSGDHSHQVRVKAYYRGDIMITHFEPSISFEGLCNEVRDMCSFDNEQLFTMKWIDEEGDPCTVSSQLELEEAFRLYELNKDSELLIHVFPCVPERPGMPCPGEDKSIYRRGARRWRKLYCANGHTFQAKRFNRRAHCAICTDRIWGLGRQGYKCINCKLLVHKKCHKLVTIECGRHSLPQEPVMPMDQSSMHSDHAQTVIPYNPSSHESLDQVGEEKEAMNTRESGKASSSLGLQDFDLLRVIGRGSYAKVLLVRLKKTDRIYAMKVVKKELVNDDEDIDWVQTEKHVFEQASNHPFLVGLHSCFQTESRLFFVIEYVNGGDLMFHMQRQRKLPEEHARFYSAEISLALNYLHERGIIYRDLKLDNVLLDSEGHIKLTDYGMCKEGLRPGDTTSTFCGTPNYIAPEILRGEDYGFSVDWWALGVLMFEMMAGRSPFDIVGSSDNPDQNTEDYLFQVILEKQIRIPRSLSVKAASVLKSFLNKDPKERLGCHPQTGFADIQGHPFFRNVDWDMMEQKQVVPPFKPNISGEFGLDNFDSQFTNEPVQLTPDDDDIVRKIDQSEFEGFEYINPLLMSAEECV

Chain of Protein NipSnap homolog 1 (Homo sapiens) (Q9BPW8 whole entry): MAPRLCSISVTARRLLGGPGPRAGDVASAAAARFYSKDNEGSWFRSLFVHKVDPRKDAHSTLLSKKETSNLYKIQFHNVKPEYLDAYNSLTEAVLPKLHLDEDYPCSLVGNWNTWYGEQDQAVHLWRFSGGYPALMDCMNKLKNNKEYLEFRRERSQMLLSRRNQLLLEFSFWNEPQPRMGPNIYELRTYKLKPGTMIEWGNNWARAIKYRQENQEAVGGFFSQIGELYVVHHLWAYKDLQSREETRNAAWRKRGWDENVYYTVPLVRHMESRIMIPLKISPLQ
Chain of Prefoldin subunit 2 (Homo sapiens) (Q9UHV9 whole entry): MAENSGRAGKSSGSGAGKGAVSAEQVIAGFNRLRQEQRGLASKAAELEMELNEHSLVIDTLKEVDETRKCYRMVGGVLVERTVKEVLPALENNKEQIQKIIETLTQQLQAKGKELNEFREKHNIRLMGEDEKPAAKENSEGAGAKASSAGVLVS
Chain of Tyrosine-protein kinase Fer (Homo sapiens) (P16591 whole entry, looked up): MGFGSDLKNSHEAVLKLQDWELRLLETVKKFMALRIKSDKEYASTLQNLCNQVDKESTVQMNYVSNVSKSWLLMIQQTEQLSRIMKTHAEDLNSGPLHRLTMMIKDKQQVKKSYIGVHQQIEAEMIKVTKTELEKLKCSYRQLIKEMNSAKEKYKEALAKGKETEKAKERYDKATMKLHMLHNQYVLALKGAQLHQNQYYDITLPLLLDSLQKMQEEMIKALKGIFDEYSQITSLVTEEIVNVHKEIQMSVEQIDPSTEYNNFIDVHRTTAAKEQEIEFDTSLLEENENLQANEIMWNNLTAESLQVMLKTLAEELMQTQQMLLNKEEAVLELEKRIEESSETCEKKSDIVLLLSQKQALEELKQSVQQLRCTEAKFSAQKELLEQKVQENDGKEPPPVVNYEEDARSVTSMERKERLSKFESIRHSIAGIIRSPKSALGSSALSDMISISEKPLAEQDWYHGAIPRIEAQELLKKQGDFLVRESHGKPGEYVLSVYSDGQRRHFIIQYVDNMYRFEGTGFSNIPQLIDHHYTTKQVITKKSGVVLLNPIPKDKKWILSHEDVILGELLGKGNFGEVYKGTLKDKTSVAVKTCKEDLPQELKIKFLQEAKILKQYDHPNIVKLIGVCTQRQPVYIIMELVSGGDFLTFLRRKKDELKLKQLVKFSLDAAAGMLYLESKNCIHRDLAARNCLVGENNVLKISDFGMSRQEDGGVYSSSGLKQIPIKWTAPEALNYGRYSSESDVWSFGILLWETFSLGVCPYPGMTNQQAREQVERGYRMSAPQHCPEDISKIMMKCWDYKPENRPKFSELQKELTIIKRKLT
Chain of Small COPII coat GTPase SAR1A (Homo sapiens) (Q9NR31 whole entry): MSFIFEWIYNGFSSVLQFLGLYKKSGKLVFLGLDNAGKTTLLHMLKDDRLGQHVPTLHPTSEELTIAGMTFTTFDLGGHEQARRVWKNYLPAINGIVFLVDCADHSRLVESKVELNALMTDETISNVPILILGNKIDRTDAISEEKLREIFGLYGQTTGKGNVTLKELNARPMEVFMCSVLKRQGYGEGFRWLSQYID
Chain of ATP-dependent RNA helicase DDX3X (Homo sapiens) (O00571 2-662 limits assumed): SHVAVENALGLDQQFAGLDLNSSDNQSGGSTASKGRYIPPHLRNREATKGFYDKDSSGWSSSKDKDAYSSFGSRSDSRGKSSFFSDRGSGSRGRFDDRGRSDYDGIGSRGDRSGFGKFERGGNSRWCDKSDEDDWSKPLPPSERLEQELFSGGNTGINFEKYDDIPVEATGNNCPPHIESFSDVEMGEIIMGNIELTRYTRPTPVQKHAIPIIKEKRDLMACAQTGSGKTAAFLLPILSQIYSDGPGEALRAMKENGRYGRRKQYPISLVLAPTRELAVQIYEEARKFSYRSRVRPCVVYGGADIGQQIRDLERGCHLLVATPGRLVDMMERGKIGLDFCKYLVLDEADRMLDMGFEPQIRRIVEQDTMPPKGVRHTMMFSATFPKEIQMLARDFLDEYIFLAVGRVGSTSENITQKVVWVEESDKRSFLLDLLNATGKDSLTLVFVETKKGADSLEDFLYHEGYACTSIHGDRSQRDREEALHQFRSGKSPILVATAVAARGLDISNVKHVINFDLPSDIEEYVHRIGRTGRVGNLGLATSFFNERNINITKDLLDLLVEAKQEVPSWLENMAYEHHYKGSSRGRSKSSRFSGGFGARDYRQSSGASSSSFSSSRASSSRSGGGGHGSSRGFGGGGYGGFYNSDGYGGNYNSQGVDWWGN
Chain of Plakophilin-1 (Homo sapiens) (Q13835 whole entry): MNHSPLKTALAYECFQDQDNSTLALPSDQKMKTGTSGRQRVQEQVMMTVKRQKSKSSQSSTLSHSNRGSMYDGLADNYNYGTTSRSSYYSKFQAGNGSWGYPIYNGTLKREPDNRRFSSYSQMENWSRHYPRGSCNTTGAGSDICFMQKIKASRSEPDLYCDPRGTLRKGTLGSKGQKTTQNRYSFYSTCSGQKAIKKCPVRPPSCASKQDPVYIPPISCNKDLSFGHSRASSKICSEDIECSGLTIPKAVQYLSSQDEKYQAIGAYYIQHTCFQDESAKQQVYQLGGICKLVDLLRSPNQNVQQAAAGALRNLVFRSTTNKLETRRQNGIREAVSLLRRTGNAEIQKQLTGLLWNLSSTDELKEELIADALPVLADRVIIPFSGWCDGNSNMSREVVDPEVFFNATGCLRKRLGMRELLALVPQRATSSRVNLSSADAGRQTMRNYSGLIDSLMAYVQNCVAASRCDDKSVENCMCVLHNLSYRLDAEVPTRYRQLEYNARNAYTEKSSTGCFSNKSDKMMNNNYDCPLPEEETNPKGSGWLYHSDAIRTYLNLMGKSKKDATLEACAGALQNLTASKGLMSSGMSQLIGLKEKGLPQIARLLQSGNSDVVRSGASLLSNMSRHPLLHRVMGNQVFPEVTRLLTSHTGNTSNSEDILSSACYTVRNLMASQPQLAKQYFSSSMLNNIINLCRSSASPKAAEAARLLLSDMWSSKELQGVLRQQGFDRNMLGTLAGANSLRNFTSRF
Chain of Phosphoinositide 3-kinase regulatory subunit 4 (Homo sapiens) (Q99570 whole entry, the tested form may be a part): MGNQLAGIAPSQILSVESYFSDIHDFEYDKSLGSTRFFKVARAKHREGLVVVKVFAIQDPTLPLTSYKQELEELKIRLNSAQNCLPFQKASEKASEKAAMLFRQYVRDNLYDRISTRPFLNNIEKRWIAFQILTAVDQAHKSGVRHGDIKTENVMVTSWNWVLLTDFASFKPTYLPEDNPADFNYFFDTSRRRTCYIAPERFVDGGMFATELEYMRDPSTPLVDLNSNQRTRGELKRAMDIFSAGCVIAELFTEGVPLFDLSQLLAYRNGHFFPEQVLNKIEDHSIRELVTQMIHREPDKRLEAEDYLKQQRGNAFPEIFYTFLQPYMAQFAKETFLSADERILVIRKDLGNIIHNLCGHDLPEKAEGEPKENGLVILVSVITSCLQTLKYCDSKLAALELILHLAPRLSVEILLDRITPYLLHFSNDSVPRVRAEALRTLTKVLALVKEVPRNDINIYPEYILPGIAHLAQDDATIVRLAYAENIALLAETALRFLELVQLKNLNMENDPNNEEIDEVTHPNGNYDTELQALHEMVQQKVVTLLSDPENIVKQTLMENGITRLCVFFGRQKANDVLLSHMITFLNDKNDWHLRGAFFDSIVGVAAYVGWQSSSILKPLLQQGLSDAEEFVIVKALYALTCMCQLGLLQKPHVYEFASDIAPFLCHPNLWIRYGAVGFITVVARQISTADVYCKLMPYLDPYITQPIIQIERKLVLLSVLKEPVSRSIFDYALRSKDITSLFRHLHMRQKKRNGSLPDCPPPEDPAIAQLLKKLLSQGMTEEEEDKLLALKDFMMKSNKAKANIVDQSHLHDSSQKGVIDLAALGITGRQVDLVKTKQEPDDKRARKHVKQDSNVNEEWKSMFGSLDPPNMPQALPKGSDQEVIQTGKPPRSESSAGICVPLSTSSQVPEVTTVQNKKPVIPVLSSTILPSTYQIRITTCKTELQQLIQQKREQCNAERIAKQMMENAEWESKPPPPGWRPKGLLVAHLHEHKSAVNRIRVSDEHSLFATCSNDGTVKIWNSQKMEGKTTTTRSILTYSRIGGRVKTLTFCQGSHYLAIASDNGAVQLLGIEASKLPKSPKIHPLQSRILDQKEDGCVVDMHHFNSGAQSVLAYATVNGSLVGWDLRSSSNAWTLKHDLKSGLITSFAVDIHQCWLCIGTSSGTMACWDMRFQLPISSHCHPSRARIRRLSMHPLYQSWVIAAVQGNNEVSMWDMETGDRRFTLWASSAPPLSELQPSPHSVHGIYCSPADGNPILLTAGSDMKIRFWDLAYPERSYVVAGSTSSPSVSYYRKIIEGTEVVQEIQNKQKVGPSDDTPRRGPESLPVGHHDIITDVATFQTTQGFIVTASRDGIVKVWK
Chain of ADP-ribose glycohydrolase OARD1 (Homo sapiens) (Q9Y530 whole entry): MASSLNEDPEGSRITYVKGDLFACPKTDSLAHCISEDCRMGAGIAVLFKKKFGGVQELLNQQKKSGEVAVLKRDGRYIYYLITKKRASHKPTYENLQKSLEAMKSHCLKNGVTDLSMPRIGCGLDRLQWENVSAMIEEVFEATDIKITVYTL

With `C=CC(=O)Nc1ccccc1Nc1nc(Nc2ccc(N3CCN(CCOCCOCCOCCNC(=O)CCCC[C@@H]4SC[C@@H]5NC(=O)N[C@@H]54)CC3)cc2)ncc1Cl` the Activity [1] was “Active”, the Activity [2] was “Active” and the Activity [3] was “Active”. For the same compound, the Activity [4] was “Active”, the Activity (NCI-H358) was “Active” and the Activity [5] was “Active”. For the same compound, the Activity [6] was “Active”, the Activity [7] was “Active” and the Activity [8] was “Active”. For the same compound, the Activity [9] was “Active”, the Activity [10] was “Active” and the Activity [11] was “Active”. The Activity [12] was “Active”, the Activity [13] was “Active” and the Activity [14] was “Active”. The Activity [15] was “Active”, the Activity [16] was “Active” and the Activity [17] was “Active”. The Activity [18] was “Active” and the Activity [19] was “Active”.

`COc1cc(O)c2c(c1)/C=C/C[C@H](O)[C@H](O)C(=O)/C=C\C[C@H](C)OC2=O` showed an Activity [20] of 16% and an Activity [21] of 68%.

For `C=CC(=O)Nc1ccccc1Nc1nc(Nc2ccc(N3CCN(C)CC3)cc2)ncc1Cl`, the inhibition [22] was -0.2%, the inhibition [23] was -1.1% and the inhibition [24] was -5.7%.
